Blank lines part the entries; values can stand above or below the molecule they belong to.
Experiments:
MOLT-4 = test: Antiproliferative activity against human MOLT4 cells; format: functional
Jurkat = test: Antiproliferative activity against human Jurkat cells; format: functional
NCI-H460 [1] = test: Antiproliferative activity against human H460 cells; format: functional; conditions: for GI50: Homo sapiens, NCI-H460
NCI-H226 = test: Antiproliferative activity against human NCI-H226 cells; format: functional; conditions: for GI50: Homo sapiens, NCI-H226
SW-620 = test: Antiproliferative activity against human SW620 cells; format: functional; conditions: for GI50: Homo sapiens, SW-620
SW1088 = test: Antiproliferative activity against human SW1088 cells; format: functional
HT-29 [2] = test: Antiproliferative activity against human HT-29 cells in presence of 1.5% FCS by BrdU incorporation assay; format: functional, cell-based
KM12 [3] = test: Antiproliferative activity against human KM12 cells by BrdU incorporation assay; format: functional
KM12 [4] = test: Antitumor activity against human KM12 cells; format: functional, cell-based
NCI-H460 [5] = test: Antitumor activity against human NCI-H460 cells; format: functional, cell-based
A549 [6] = test: Antitumor activity against human A549 cells; format: functional, cell-based
[7] = Oral bioavailability in mouse; format: ADME, organism-based; conditions: in vivo
HT-29 [8] = test: Antiproliferative activity against human HT-29 cells in presence of 0.5% FCS; format: functional, cell-based
Homo sapiens [9] = organism: Homo sapiens; test: Inhibition of SRC 527F mutant (unknown origin) expressed in mouse SYF cells assessed as inhibition of cell growth in presence of 10% FCS; format: cell-based
Homo sapiens [10] = organism: Homo sapiens; test: Inhibition of SRC 527F mutant (unknown origin) expressed in mouse SYF cells assessed as inhibition of cell growth in presence of 2% FCS; format: cell-based
[11] = biological target: T1, Proto-oncogene tyrosine-protein kinase Src (Homo sapiens, UniProt P12931); test: Inhibition of human c-SRC expressed in mouse NIH/3T3 cells assessed as reduction in cell growth; format: cell-based
T1 sequence (P12931 2-536 limits assumed): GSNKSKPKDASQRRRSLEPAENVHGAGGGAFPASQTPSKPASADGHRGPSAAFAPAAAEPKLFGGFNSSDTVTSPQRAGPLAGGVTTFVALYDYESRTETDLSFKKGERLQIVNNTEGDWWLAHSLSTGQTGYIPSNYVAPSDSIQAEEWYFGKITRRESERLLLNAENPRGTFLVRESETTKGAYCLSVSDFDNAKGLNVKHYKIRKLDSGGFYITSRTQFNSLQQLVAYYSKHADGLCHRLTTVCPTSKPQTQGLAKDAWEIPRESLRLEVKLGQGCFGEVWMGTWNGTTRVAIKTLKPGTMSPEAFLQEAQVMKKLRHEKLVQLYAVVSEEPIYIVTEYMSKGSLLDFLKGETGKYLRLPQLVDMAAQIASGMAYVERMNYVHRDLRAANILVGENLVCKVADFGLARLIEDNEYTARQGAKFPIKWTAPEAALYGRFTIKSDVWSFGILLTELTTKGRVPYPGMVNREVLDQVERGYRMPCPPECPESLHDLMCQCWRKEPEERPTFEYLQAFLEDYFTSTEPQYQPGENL

HT-29 [12] = test: Antiproliferative activity against human HT-29 cells; format: functional
Bcr/Abl fusion protein = Bcr/Abl fusion protein (Homo sapiens, UniProt P00519); test: Inhibition of BCR/ABL (unknown origin); format: protein assay
SK-OV-3 = test: Antiproliferative activity against human SKOV3 cells; format: functional
[13] = Antiproliferative activity against human PC3MM2 cells; format: functional
L3.6pl = test: Antiproliferative activity against human L3.6PL cells; format: functional
MDA-MB-231 = test: Antiproliferative activity against human MDA-MB-231 cells; format: functional
A549 [14] = test: Antiproliferative activity against human A549 cells; format: functional
Huh-7 = test: Antiproliferative activity against human HuH7 cells; format: functional
769-P = test: Antiproliferative activity against human 769-P cells; format: functional
K562 = test: Antiproliferative activity against human K562 cells; format: functional
K-562R = test: Antiproliferative activity against human K562R cells; format: functional
CCRF-HSB-2 = test: Antiproliferative activity against human CCRF-HSB2 cells; format: functional
KG-1 = test: Antiproliferative activity against human KG1 cells; format: functional
RPMI-8226 = test: Antiproliferative activity against human RPMI8226 cells; format: functional
RL = test: Antiproliferative activity against human RL cells; format: functional
HCT-116 = test: Antiproliferative activity against human HCT116 cells; format: functional
[15] = Ratio of AUC in brain to plasma of mouse at 10 mg/kg, po; format: ADME, organism-based; conditions: brain and plasma, read-out: Ratio AUC
[16] = Drug uptake in mouse brain at 10 mg/kg, po relative to peripheral drug level; format: ADME, organism-based
How it was run: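 Mice dosed orally at 10 mg/kg; brain and plasma exposure measured as AUC and expressed as brain-to-plasma AUC ratio.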

[17] = biological target: T1, Proto-oncogene tyrosine-protein kinase Src; test: Inhibition of Src (unknown origin)
MES-SA/Dx5 = test: Antiproliferative activity against human MES-SA/Dx5 cells; format: functional
NCI/ADR-RES = test: Antiproliferative activity against human NCI/ADR-RES cells; format: functional
[18] = Antiproliferative activity against human PC3MLN4 cells; format: functional
[19] = Half life in po dosed mouse; format: ADME, organism-based; conditions: in vivo
[20] = Half life in rat; format: ADME; conditions: in vivo
[21] = Half life in dog; format: ADME, Canis lupus familiaris; conditions: in vivo
[22] = Drug absorption in po dosed rat; format: ADME, organism-based; conditions: in vivo, read-out: Drug absorption
[23] = Drug absorption in po dosed dog; format: ADME, organism-based, Canis lupus familiaris; conditions: in vivo, read-out: Drug absorption
[24] = Ratio of AUC in tumor to plasma of mouse xenografted with human HT-29 cells at 5 mg/kg, po; format: ADME, organism-based; conditions: tumor and plasma, read-out: Ratio AUC
[25] = Cmax in solid tumor patient at 40 mg, po during phase 1 clinical trial; format: ADME, organism-based; set-up: dose 40 mg, route oral; conditions: human, in vivo
How it was run: (§1)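 Phase 1 trial in late-stage solid tumor patients: continuous twice-daily oral dosing, first in 4-week cycles of 3 weeks on and 1 week off, later without the off week. Plasma PK (Cmax, Tmax, half-life, Vz/F) recorded at each dose level; Cmax given in ng/ml and nM.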

[26] = Tmax in solid tumor patient at 40 mg, po during phase 1 clinical trial; format: ADME, organism-based; conditions: human, in vivo
[27] = Half life in solid tumor patient at 40 mg, po during phase 1 clinical trial; format: ADME, organism-based; conditions: human, in vivo
[28] = Apparent volume of distribution in solid tumor patient at 40 mg, po during phase 1 clinical trial; format: ADME, organism-based; conditions: human, in vivo, read-out: Vz/F; how it was run: as §1
[29] = Cmax in solid tumor patient at 80 mg, po BID during phase 1 clinical trial; format: ADME, organism-based; set-up: dose 80 mg, route oral; conditions: human, in vivo; how it was run: as §1
[30] = Cmax in solid tumor patient at 50 mg, po BID measured during first monthly cycle during phase 1 clinical trial; format: ADME, organism-based; set-up: dose 50 mg, route oral; conditions: human, in vivo; how it was run: as §1
[31] = Cmax in CRPC patient at 40 mg, po BID during phase 2 trial by LC-MS analysis; format: ADME, organism-based; set-up: dose 40 mg, route oral; conditions: human, in vivo
[32] = Cmax in AML patient at 120 mg, po qd; format: ADME, organism-based; set-up: dose 120 mg, route oral; conditions: human, in vivo
How it was run: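 Phase 1b study in elderly advanced AML patients with repeated once-daily oral dosing; plasma and bone-marrow drug concentrations measured.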

[33] = Half life in AML patient at 120 mg, po qd; format: ADME, organism-based; conditions: human, in vivo
[34] = biological target: Tyrosine-protein kinase Lyn (Homo sapiens, UniProt P07948); test: Inhibition of LYN (unknown origin)
Chain of Tyrosine-protein kinase Lyn (P07948 whole entry): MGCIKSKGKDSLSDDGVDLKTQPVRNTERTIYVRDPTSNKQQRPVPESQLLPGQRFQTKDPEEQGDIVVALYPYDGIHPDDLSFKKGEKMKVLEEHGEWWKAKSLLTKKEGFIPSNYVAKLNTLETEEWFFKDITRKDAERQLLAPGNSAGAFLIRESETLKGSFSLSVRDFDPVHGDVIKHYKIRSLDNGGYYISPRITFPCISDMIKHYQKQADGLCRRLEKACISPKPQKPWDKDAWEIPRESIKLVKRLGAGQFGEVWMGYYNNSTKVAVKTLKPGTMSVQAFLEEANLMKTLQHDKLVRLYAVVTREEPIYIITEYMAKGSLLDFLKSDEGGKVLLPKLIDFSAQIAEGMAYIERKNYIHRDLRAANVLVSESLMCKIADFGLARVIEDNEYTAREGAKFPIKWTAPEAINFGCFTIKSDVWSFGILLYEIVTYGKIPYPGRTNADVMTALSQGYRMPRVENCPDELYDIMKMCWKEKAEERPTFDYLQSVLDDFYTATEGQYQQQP

BCR/ABL1 (Mus musculus) = BCR/ABL1 (Mus musculus) (UniProt P00520+Q6PAJ1); conditions: Homo sapiens
Chain of BCR/ABL1 (Mus musculus) (P00520 whole entry, looked up, the tested form may be a part): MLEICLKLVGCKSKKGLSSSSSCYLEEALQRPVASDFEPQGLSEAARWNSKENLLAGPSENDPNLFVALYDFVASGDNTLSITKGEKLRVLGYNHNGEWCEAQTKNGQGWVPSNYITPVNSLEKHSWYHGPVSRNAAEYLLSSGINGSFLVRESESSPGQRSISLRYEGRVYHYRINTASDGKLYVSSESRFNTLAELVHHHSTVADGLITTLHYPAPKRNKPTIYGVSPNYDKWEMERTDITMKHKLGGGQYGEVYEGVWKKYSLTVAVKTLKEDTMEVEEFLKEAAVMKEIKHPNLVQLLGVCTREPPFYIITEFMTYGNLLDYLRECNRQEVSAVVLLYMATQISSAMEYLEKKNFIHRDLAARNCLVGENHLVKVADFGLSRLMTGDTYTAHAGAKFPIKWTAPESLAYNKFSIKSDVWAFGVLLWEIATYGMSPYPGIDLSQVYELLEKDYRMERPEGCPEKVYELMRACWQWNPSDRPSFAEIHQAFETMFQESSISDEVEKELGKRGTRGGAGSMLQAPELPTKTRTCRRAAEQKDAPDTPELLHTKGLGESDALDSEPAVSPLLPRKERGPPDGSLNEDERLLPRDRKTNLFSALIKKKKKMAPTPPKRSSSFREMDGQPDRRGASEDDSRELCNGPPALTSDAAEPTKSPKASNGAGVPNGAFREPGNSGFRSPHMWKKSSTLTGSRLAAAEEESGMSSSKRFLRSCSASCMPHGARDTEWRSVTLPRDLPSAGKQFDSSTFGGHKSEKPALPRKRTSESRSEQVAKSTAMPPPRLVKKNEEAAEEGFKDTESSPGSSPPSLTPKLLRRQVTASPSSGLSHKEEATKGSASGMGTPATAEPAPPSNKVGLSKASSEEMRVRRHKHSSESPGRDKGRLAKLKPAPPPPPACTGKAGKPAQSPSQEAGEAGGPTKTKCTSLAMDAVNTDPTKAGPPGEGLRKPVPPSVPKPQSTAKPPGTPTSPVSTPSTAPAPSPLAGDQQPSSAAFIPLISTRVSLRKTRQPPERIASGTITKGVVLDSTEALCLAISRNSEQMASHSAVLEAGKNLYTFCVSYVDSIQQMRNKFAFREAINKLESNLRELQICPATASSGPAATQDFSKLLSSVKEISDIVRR
Chain of BCR/ABL1 (Mus musculus) (Q6PAJ1 whole entry, looked up, the tested form may be a part): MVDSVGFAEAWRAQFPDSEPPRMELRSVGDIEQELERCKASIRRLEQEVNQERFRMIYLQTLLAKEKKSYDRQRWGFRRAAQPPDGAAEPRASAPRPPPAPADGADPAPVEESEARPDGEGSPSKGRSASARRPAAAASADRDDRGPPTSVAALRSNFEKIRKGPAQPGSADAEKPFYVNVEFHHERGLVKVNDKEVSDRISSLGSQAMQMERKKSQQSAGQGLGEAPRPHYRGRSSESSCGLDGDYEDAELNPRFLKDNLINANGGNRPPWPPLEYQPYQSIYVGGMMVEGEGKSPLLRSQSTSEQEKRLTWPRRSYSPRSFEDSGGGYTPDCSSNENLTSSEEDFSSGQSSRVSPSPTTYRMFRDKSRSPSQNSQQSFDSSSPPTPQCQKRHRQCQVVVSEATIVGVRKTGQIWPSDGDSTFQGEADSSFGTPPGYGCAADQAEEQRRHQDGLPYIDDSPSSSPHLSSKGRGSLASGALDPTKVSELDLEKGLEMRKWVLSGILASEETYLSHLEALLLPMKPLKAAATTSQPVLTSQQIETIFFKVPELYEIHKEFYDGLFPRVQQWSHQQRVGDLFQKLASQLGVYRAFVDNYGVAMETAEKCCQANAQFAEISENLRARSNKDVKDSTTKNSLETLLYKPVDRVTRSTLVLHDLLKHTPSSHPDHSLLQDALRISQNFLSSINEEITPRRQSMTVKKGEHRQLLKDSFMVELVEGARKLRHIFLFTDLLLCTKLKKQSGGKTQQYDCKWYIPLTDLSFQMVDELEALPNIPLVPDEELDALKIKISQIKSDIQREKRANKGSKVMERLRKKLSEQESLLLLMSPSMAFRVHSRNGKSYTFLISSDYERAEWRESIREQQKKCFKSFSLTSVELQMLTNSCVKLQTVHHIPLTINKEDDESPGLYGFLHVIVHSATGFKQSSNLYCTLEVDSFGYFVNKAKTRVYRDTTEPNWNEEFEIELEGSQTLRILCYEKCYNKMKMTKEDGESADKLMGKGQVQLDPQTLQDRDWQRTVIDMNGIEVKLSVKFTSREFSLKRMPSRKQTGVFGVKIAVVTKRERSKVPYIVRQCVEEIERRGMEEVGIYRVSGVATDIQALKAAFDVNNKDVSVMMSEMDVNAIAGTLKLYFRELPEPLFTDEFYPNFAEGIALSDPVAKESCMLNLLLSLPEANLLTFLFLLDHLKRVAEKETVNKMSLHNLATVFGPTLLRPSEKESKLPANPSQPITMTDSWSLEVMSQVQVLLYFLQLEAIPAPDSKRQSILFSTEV

[35] = tested on: Bcr/Abl fusion protein (Homo sapiens), P00519+P11274 [E255K]
[36] = tested on: Bcr/Abl fusion protein (Homo sapiens), P00519+P11274 [T315I]; conditions: Mus musculus

GI50 (MOLT-4): 644 nM
GI50 (Jurkat): 8 nM
GI50 (NCI-H460 [1]): 90 nM
GI50 (NCI-H226): 163 nM
GI90 (SW-620): 2940 nM
GI50 (SW-620): 2420 nM
GI50 (SW1088): 898 nM
Structure (SMILES): Cc1nc(Nc2ncc(C(=O)Nc3c(C)cccc3Cl)s2)cc(N2CCN(CCO)CC2)n1.O [DASATINIB]

IC50 (HT-29 [2]): 877 nM
Structure (SMILES): O=C(Cc1ccc(-c2ccccc2)cc1)NCc1cccc(F)c1
GI50 (KM12 [3]): 410 nM

IC50 (KM12 [4]): 4200 nM
IC50 (NCI-H460 [5]): 59000 nM
IC50 (A549 [6]): 41000 nM
Structure (SMILES): O=C(NCc1cccc(O)c1)c1cc2cc(O)ccc2[nH]1

IC50 (HT-29 [2]): 23 nM
bioavailability [7]: 49%
IC50 (HT-29 [8]): 5 nM
GI50 [11]: 20 nM
GI50 (HT-29 [12]): 25 nM
IC50 (Bcr/Abl fusion protein): 100 to 200 nM
GI50 (SK-OV-3): 10 nM
GI50 (MDA-MB-231): 20 nM
GI50 (A549 [14]): 9 nM
GI50 (Huh-7): 9 nM
GI50 (K562): 13 nM
GI50 (K-562R): 0.64 nM
GI50 (MOLT-4): 13 nM
GI50 (CCRF-HSB-2): 12 nM
GI50 (Jurkat): 10 nM
GI50 (RPMI-8226): 40 nM
GI90 (NCI-H460 [1]): 162 nM
GI50 (NCI-H460 [1]): 51 nM
GI90 (NCI-H226): 490 nM
GI50 (NCI-H226): 98 nM
GI90 (HCT-116): 195 nM
GI50 (HCT-116; Homo sapiens, HCT-116): 31 nM
GI90 (SW-620): 903 nM
GI50 (SW-620): 109 nM
Kp [15]: 0.42
Drug uptake [16]: 42%
IC50 [17]: 46000 nM
half-life [19]: 1 h
half-life [20]: 2 h
half-life [21]: 8 h
Fa [22]: 50 to 90%
Fa [23]: 50 to 90%
Kp [24]: 1.52
Cmax [25]: 80 ng/mL
Tmax [26]: 1 h
half-life [27]: 4 h
Vd/F [28]: 681 L
Cmax [29]: 273 ng/mL
Cmax [30]: 231 ng/mL
Cmax [31]: 61 ng/mL
Cmax [32]: 218 ng/mL
half-life [33]: 2.2 h
IC50 [34]: 100 to 200 nM
GI50 (BCR/ABL1 (Mus musculus)): 85 nM
GI50 [35]: 80 nM
GI50 [36]: 35 nM
Structure (SMILES): O=C(Cc1ccc(-c2ccc(OCCN3CCOCC3)cc2)cn1)NCc1ccccc1 [TIRBANIBULIN]
GI50 (Homo sapiens [9]): 123 nM
GI50 (Homo sapiens [10]): 23 nM
GI50 [13]: 9 nM
GI50 (L3.6pl): 25 nM
GI50 (769-P): 45 nM
GI50 (KG-1): 16 nM
GI50 (RL): 19 nM
GI50 (MES-SA/Dx5): 34 nM
GI50 (NCI/ADR-RES): 56 nM
GI50 [18]: 40 nM

Structure (SMILES): CC(=O)O[C@H]1C(=O)[C@@]2(C)[C@H]([C@H](OC(=O)c3ccccc3)[C@]3(O)C[C@H](OC(=O)[C@H](O)[C@@H](NC(=O)c4ccccc4)c4ccccc4)C(C)=C1C3(C)C)[C@]1(OC(C)=O)CO[C@@H]1C[C@@H]2O [PACLITAXEL]
GI50 (MES-SA/Dx5): 1800 nM
GI50 (NCI/ADR-RES): 5940 nM

IC50 (NCI-H460 [5]): 15000 nM
Structure (SMILES): O=C(NCc1cccc(F)c1)c1cc2cc(F)ccc2[nH]1
